From paper PMC8048816 (Angewandte Chemie (International Ed. in English), 2021)
Read-outs that look alike come from different tables or passages of the source.

How the values were obtained:
Type in all cases: binding
LecA [1] = biological target: T1, LecA (Pseudomonas aeruginosa, UniProt Q05097); details: for FP with 2ME Inhibition [%] at 4 mM / FP Inhibition [%] at 4 mM: 4 mM catechol, average and std. dev. of 3 experiments; for FP with 2ME Inhibition [%] at 4 mM: with 2-mercaptoethanol; for FP Inhibition [%] at 4 mM: without 2-mercaptoethanol
T1 sequence (Q05097 2-122 limits assumed): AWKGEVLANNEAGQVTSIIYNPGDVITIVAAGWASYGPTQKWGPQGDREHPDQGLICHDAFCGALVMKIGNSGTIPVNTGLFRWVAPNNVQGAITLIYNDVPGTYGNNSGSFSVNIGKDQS
How it was run: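 Competitive fluorescence polarization assay measuring displacement of a Cy5-labelled galactoside probe from LecA. The Cy5 probe replaced an earlier fluorescein conjugate to avoid spectral overlap. Test compound at 4 mM, with or without 2-mercaptoethanol; some compounds at 25 % DMSO. Methyl α-D-galactoside as positive control. Percent inhibition given as average and std. dev. of 3 experiments.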

LecA [2] = biological target: T1, LecA; assay: thermal shift assay; details: change of LecA melting point, 4 mM test compound, average of two experiments
5FW‐LecA = biological target: T2, 5FW‐LecA (Pseudomonas aeruginosa, UniProt Q05097); assay: protein-observed 19F; details: 1.5 mM catechol, 200 µM 5FW-LecA; n.s.=not significant
T2 sequence (Q05097 2-122 limits assumed): T1 sequence (Q05097 2-122 limits assumed)

Langerin ECD = Langerin ECD (Homo sapiens, UniProt Q9UJ71); assay: 1H STD competition NMR with mannose; details: 1 mM compound, 20 μM Langerin ECD, 100 mM D-mannose
Chain of Langerin ECD (Q9UJ71 65-328 limits assumed): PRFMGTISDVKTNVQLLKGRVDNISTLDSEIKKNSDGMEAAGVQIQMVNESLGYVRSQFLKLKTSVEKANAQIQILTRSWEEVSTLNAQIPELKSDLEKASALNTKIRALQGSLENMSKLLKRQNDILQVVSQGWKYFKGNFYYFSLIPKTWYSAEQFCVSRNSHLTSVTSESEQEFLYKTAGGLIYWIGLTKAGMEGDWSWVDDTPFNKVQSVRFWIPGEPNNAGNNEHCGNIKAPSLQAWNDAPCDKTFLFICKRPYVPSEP

LecA [3] = biological target: T1, LecA; assay: surface plasmon resonance
How it was run: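 Recombinant LecA was immobilized for SPR. Test compound was injected at two concentrations: 0.2 and 1 mM, or 0.2 and 0.5 mM for some compounds. Steady-state binding responses were read from sensorgrams. 0.1 mM pNPGal was injected as positive control to monitor LecA activity and normalize data. Kd came from multi-cycle kinetic analyses of prioritized compounds.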

human Langerin CRD = human Langerin CRD (Homo sapiens, UniProt Q9UJ71, V278A); assay: 1H-15N HSQC NMR; details: 1 mM compound, 100 μM Langerin CRD
Chain of human Langerin CRD (Q9UJ71 202-320 V278A): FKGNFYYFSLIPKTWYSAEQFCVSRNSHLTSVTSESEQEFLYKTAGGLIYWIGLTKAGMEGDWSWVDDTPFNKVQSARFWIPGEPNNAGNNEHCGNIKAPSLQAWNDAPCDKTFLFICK

LecA [4] = biological target: T1, LecA; assay: ligand-observed T1ρ relaxation NMR; details: for effect of excess Me‐α‐D‐Gal on T1ρ relaxation with LecA: displacement experiment; for T1ρ relaxation rate in presence of LecA: with vs without LecA
LecA [5] = biological target: T1, LecA; details: read-out: inhibition at 3.3 mM
How it was run: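 Purchased virtual-screening hits from the NCI Diversity IV set, selected for structural diversity, were tested once at 3.3 mM. Assay: the established competitive fluorescence polarization assay, scoring displacement of a fluorescent galactoside ligand from LecA as percent inhibition.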

[6] = read-out: FP Inhibition [%] at 4 mM
[7] = read-out: FP with 2ME Inhibition [%] at 4 mM

| SMILES | FP with 2ME Inhibition [%] at 4 mM (LecA [1]) | FP Inhibition [%] at 4 mM (LecA [1]) | TSA ΔT [K] (LecA [2]) | PrOF NMR CSP of W42 [ppm] (5FW‐LecA) | inhibition at 4000 µM (LecA [1]; [6]) | inhibition at 4000 µM (LecA [1]; [7]) | reduction in peak intensities in STD NMR spectra in presence of mannose (Langerin ECD) | Kd (LecA [3]) | ligand efficiency (LecA [3]; from SPR Kd) | effect of excess Me‐α‐D‐Gal on T1ρ relaxation with LecA (LecA [4]) | T1ρ relaxation rate in presence of LecA (LecA [4]) | inhibition at 3300 µM (LecA [5]) | chemical shift perturbations of Langerin CRD resonances (human Langerin CRD) |
| --- | --- | --- | --- | --- | --- | --- | --- | --- | --- | --- | --- | --- | --- |
| Oc1ccccc1O [Compound 1, catechol] | none | inconcl. | −4.5 K | n.s. |  |  |  |  |  |  |  |  |  |
| O=C(c1ccccc1)c1ccc(O)c(O)c1 [Compound 23, 4‐benzoyl catechol] |  |  | +0.36 K | 0.110 ppm | 39 ± 5% | 39% |  |  |  |  |  |  |  |
| Cc1ccc(O)c(O)c1 [Compound 11, 4‐methyl catechol] | none | inconcl. | −11.0 K | n.s. |  |  |  |  |  |  |  |  |  |

Second part, led by results:

| FP with 2ME Inhibition [%] at 4 mM (LecA [1]) | FP Inhibition [%] at 4 mM (LecA [1]) | TSA ΔT [K] (LecA [2]) | PrOF NMR CSP of W42 [ppm] (5FW‐LecA) | inhibition at 4000 µM (LecA [1]; [6]) | inhibition at 4000 µM (LecA [1]; [7]) | reduction in peak intensities in STD NMR spectra in presence of mannose (Langerin ECD) | Kd (LecA [3]) | ligand efficiency (LecA [3]; from SPR Kd) | effect of excess Me‐α‐D‐Gal on T1ρ relaxation with LecA (LecA [4]) | T1ρ relaxation rate in presence of LecA (LecA [4]) | inhibition at 3300 µM (LecA [5]) | SMILES | chemical shift perturbations of Langerin CRD resonances (human Langerin CRD) |
| --- | --- | --- | --- | --- | --- | --- | --- | --- | --- | --- | --- | --- | --- |
|  |  | +1.8 K | 0.045 ppm | 23 ± 2% | 23% | 65% | 1110 ± 70 µM | 0.40 |  |  |  | N#Cc1cccc(O)c1O [Compound 3, 3‐cyano catechol] | promoted chemical shift perturbations (CSPs) |
|  |  |  | 0.185 ppm | 29 ± 3% | 22 ± 2% |  |  |  |  |  |  | O=C(c1ccc(Cl)cc1)c1ccc(O)c(O)c1 [Compound 24, 4‐parachlorobenzoyl catechol] |  |
| none | inconcl. | −15.4 K | 0.130 ppm |  |  |  |  |  | no significant effect | much weaker |  | CC(C)(C)c1ccc(O)c(O)c1 [Compound 13, 4‐tert‐butyl catechol] |  |
|  |  | +0.35 K | 0.08 ppm | 10 ± 2% | 11 ± 2% |  |  |  | fully reversed to the free state | strongly increased | ~10% | CC(C)C(=O)c1ccc(O)c(O)c1 [Compound 21, 4‐isobutyryl catechol] |  |
